Test results published in ChEMBL document CHEMBL4706666, “Targeting Cysteine Located Outside the Active Site: An Effective Strategy for Covalent ALKi Design” (J Med Chem, 2021).
Each block holds one compound with its values, some of them ahead of it. Active and inactive are the calls of the source. No cut-off for these calls is given here.

Experiments:
[1] = biological target: T1, ALK tyrosine kinase receptor (Homo sapiens, UniProt Q9UM73); test: Inhibition of N-terminal GST tagged human ALK cytoplasmic domain (1058 to 1620 residues) expressed in Sf21 cells by mobility shift assay
Procedure, shortened: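 Wild-type ALK, kinase substrate and ATP at Km were combined with compound in kinase buffer and incubated 10 min at room temperature. Read-out was by mobility shift, and IC50 was derived by curve fitting.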
Target sequence in this assay (Q9UM73 whole entry, the tested form may be a part): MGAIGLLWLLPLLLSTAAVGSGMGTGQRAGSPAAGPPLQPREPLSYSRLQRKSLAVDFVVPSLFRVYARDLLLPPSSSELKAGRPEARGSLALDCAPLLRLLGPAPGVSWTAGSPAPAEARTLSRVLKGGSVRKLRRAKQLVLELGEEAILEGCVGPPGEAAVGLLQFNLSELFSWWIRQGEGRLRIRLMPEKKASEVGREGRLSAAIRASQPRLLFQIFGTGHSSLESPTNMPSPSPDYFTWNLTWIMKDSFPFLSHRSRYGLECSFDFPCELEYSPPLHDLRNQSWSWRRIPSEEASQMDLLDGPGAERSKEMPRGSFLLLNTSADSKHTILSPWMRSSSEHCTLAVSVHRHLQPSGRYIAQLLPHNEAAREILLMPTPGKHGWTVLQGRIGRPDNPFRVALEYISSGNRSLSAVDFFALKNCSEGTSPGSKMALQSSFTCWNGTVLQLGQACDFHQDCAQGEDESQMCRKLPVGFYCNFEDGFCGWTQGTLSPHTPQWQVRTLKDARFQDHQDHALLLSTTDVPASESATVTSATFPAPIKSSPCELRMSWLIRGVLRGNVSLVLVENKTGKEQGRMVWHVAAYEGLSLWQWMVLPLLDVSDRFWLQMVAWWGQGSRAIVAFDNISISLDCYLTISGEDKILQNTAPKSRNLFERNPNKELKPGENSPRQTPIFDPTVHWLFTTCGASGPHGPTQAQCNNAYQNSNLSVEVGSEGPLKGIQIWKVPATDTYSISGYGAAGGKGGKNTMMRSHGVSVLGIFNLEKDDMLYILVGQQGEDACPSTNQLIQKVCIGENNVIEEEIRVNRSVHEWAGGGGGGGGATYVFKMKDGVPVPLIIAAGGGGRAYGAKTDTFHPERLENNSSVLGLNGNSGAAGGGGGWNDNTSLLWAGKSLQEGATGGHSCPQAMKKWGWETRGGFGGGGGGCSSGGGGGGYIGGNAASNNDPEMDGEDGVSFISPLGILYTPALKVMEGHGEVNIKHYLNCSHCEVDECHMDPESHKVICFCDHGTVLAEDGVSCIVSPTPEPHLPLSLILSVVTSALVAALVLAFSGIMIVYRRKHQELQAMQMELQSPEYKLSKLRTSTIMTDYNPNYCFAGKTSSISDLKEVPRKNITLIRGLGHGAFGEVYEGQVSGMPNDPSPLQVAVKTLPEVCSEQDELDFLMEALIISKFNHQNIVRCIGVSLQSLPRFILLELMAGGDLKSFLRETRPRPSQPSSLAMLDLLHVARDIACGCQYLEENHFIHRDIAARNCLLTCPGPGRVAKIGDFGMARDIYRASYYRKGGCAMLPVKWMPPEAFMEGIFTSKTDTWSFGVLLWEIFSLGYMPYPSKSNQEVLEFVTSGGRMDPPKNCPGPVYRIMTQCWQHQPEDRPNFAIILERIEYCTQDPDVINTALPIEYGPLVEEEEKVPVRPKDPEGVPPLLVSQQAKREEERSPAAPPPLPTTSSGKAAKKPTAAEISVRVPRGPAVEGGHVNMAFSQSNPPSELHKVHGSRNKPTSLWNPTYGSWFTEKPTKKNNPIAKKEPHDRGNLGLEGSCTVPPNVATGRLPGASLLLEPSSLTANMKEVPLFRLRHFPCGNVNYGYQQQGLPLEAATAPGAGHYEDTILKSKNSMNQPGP

[2] = system: ALK tyrosine kinase receptor (Homo sapiens), Q9UM73 [L1196M]; conditions: Sf21, dose 200.0 nM, time 10.0 min
ALK tyrosine kinase receptor (Homo sapiens), Q9UM73 [L1196M], sequence (Q9UM73 whole entry L1196M, looked up): as the sequence (Q9UM73 whole entry, the tested form may be a part) above, with L1196M counted along it

[3] = system: NCI-H3122; test: Antitumor activity against human NCI-H3122 cells xenografted in Balb/c nude mouse assessed as tumor growth inhibition at 20 mg/kg/day, po and measured 15 days post treatment by vernier caliper method relative to control; type: functional; conditions: 360 h, time 15 day, read-out: TGI
Procedure, shortened: (§1)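 Female BALB/c nude mice, 6−7 weeks old and 18−22 g, were implanted sc with 5 × 10⁶ exponential-phase H3122 cells in 0.1 mL serum- and antibiotic-free medium. At 150−200 mm³ they were randomized (6 per group) and dosed orally once daily at 10, 20 or 50 mg/kg in 10% NMP/90% PEG300, with a vehicle group. Body weight and caliper tumor volume (a × b²/2) were recorded every 3 days. TGI versus vehicle was determined after 15 days.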

[4] = system: NCI-H3122; test: Antiproliferative activity against human NCI-H3122 cells assessed as reduction in cell viability incubated for 72 hrs by MTT assay; conditions: NCI-H3122, 72 h
[5] = biological target: T1, ALK tyrosine kinase receptor; test: Inhibition of N-terminal GST tagged human ALK cytoplasmic domain (1058 to 1620 residues) expressed in Sf21 cells at 200 nM incubated for 10 mins by mobility shift assay
Target sequence in this assay (Q9UM73 19-1620 limits assumed): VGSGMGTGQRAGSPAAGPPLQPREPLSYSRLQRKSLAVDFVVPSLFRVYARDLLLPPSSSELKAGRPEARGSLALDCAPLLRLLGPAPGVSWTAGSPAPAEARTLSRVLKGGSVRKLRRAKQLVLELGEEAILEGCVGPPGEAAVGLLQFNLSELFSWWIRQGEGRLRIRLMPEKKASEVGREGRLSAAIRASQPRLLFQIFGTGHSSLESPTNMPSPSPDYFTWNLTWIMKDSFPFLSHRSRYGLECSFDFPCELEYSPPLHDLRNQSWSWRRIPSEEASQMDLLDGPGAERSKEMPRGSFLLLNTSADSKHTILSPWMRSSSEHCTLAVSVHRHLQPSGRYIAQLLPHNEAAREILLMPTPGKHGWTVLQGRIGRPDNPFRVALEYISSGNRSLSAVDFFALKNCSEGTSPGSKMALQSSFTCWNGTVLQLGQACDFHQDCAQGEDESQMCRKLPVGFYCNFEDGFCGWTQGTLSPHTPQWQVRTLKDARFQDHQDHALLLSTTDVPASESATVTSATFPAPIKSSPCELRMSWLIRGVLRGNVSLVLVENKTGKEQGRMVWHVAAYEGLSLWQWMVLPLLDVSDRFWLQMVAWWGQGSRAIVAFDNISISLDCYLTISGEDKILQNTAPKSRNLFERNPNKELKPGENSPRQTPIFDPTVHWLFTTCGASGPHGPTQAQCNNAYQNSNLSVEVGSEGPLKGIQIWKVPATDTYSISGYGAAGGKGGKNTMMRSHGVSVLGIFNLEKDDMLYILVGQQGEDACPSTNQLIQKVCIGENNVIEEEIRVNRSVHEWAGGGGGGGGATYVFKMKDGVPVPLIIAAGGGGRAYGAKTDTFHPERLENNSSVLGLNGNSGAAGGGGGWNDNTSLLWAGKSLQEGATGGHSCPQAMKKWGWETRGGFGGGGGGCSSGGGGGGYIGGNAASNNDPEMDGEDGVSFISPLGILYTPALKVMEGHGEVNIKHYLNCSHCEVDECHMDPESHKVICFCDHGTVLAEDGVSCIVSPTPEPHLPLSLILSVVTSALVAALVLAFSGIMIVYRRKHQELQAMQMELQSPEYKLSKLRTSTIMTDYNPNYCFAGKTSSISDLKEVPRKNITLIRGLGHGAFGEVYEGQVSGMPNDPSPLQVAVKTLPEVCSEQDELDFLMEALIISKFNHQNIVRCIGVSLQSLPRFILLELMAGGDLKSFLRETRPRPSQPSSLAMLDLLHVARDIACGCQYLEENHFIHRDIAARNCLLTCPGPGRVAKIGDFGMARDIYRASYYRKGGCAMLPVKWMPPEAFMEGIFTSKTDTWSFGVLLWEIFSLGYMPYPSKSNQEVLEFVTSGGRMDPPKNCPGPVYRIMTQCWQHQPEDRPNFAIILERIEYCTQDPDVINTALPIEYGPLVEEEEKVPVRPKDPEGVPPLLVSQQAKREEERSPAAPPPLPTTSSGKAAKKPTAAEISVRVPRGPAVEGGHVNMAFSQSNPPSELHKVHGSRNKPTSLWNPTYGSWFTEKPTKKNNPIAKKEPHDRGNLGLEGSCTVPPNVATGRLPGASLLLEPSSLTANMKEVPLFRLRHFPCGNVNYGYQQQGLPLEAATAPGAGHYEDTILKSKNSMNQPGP

[6] = biological target: T1, ALK tyrosine kinase receptor; test: Inhibition of ALK in human NCI-H3122 cells assessed as decrease in STAT3 expression levels at 10 to 500 nM incubated for 24 hrs by western blot analysis; type: cell-based; conditions: dose 10-500 nM
Procedure, shortened: (§2)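 H3122 cells were exposed for 24 h at 37 °C to 0, 10, 50, 200 or 500 nM, then lysed in RIPA buffer with protease/phosphatase inhibitors and 1 mM PMSF. Protein was BCA-normalized and run on SDS−PAGE to PVDF. Primary antibodies were applied overnight at 4 °C in 5% BSA/TBST, then HRP secondary (1/5000, 1 h). Detection was by chemiluminescence.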
Target sequence in this assay (Q9UM73 19-1620 limits assumed): as above

[7] = AUC (0 to infinity) in Sprague-Dawley rat at 10 mg/kg, po measured upto 24 hrs by LC-MS/MS analysis; type: ADME, organism-based; design: route oral, dose 10 mg/kg, time <=24; conditions: in vivo
Procedure, shortened: (§3)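 Male SD rats (200−220 g, n = 3 per group) received 1 mg/kg iv in 5% DMA/10% Solutol HS 15/85% saline, or 10 mg/kg orally in 0.5% CMC-Na. Jugular-vein blood was drawn to 24 h, and plasma was kept at −80 °C. Plasma levels were quantified by LC−MS/MS (LLOQ 1 ng/mL), and parameters were derived by noncompartmental analysis.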

[8] = system: NCI-H3122; test: Antitumor activity against human NCI-H3122 cells xenografted in Balb/c nude mouse assessed as tumor growth inhibition administered orally and measured every 3 days for 15 days by vernier caliper method; type: functional, cell-based; conditions: time 15.0 day; procedure, shortened: as §1
[9] = biological target: Fibroblast growth factor receptor 2 (Homo sapiens, UniProt P21802); test: Inhibition of FGFR2 (unknown origin)
Fibroblast growth factor receptor 2, sequence (P21802 whole entry): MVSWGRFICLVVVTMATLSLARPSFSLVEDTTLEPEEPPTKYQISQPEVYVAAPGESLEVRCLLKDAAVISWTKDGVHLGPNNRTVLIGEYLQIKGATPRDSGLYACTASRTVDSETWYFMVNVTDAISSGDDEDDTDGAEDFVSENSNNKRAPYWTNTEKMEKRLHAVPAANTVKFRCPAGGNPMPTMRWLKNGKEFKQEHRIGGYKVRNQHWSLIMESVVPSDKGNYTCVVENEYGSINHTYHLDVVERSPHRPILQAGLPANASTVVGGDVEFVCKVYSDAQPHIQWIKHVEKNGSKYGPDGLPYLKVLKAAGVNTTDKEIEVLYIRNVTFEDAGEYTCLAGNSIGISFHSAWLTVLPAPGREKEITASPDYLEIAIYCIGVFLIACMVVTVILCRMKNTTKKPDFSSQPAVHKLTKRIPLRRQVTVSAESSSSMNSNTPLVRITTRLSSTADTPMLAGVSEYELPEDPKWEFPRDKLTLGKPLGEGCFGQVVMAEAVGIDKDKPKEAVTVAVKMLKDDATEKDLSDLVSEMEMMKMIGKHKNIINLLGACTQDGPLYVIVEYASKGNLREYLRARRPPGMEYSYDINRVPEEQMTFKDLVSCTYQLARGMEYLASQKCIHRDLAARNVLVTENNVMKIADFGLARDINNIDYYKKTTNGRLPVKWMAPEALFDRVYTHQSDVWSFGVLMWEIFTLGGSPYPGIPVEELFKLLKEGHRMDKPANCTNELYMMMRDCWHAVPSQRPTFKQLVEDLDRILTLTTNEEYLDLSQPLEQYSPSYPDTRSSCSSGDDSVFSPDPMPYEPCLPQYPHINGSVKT

[10] = Volume of distribution at steady state in Sprague-Dawley rat at 1 mg/kg, iv measured upto 24 hrs by LC-MS/MS analysis; type: ADME, organism-based; conditions: in vivo, read-out: Vdss; procedure, shortened: as §3
[11] = system: NCI-H3122; test: Antitumor activity against human NCI-H3122 cells xenografted in Balb/c nude mouse assessed as tumor growth inhibition at 50 mg/kg/day, po and measured 15 days post treatment by vernier caliper method relative to control; type: functional; conditions: 360 h, time 15 day, read-out: TGI; procedure, shortened: as §1
[12] = system: L02; test: Antiproliferative activity against human L02 cells assessed as reduction in cell viability at 5 uM incubated for 72 hrs by MTT assay relative to Ceritinib; type: cell-based; conditions: l02, 72 h
Procedure, shortened: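 Normal human liver LO2 cells were grown at 37 °C, 5% CO₂ with 10% FBS and seeded at 2−5 × 10³ per well for 24 h. Compound was added at 5 μM for 72 h, followed by MTT for 1−4 h and absorbance read at 450 nm. Inhibition rate was taken from OD.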

[13] = Cmax in Sprague-Dawley rat at […] measured upto 24 hrs by LC-MS/MS analysis; type: ADME, organism-based; design: route intravenous, dose 1 mg/kg, time <=24; conditions: in vivo
[14] = biological target: T1, ALK tyrosine kinase receptor; test: Inhibition of N-terminal GST tagged human ALK cytoplasmic domain (1058 to 1620 residues) expressed in Sf21 cells at 20 nM incubated for 10 mins by mobility shift assay
Target sequence in this assay (Q9UM73 19-1620 limits assumed): as the sequence (Q9UM73 19-1620 limits assumed) above

[15] = Half life in Sprague-Dawley rat at 10 mg/kg, po measured upto 24 hrs by LC-MS/MS analysis; type: ADME, organism-based; conditions: in vivo; procedure, shortened: as §3
[16] = system: NCI-H3122; test: Antitumor activity against human NCI-H3122 cells xenografted in Balb/c nude mouse assessed as tumor growth inhibition at 10 mg/kg/day, po and measured 15 days post treatment by vernier caliper method relative to control; type: functional; conditions: 360 h, time 15 day, read-out: TGI; procedure, shortened: as §1
[17] = Tmax in Sprague-Dawley rat at […] measured upto 24 hrs by LC-MS/MS analysis; type: ADME, organism-based; conditions: in vivo
[18] = biological target: T1, ALK tyrosine kinase receptor; test: Inhibition of ALK in human NCI-H3122 cells assessed as decrease in phosphorylation of AKT at 10 to 500 nM incubated for 24 hrs by western blot analysis; type: cell-based; conditions: dose 10-500 nM; procedure, shortened: as §2
Target sequence in this assay (Q9UM73 19-1620 limits assumed): as above

[19] = Clearance in Sprague-Dawley rat at 1 mg/kg, iv measured upto 24 hrs by LC-MS/MS analysis; type: ADME, organism-based; conditions: in vivo; procedure, shortened: as §3
[20] = biological target: T2, Receptor-type tyrosine-protein kinase FLT3 (Homo sapiens, UniProt P36888); test: Inhibition of FLT3 (unknown origin)
T2 sequence (P36888 whole entry): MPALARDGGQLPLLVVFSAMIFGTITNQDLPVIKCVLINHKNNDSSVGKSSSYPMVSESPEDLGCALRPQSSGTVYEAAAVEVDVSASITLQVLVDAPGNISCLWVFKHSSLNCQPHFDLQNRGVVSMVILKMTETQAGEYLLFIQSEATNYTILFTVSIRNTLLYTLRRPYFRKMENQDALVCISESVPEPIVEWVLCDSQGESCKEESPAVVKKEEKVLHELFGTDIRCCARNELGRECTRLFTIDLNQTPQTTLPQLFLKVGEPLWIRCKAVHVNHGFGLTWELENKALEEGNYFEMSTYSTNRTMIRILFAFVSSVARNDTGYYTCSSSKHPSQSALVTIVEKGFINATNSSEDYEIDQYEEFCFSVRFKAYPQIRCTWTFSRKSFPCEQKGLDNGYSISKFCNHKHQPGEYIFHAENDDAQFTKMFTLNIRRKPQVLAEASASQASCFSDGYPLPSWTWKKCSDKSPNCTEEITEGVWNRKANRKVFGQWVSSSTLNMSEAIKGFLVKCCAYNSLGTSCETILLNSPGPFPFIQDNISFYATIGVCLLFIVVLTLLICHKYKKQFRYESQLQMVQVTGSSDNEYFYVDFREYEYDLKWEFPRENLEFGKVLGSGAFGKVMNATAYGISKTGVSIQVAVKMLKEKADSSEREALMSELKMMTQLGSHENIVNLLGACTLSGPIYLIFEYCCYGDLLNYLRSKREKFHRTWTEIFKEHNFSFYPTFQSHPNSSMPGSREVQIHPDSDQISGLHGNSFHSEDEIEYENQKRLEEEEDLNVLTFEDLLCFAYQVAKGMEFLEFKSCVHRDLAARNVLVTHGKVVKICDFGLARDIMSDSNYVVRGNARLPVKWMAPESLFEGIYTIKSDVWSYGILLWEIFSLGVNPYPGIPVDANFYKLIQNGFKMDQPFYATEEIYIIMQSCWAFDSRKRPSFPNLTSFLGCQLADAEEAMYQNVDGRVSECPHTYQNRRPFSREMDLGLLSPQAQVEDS

[21] = biological target: T1, ALK tyrosine kinase receptor; test: Inhibition of ALK in human NCI-H3122 cells assessed as downregulation of AKT expression levels at 10 to 500 nM incubated for 24 hrs by western blot analysis; type: cell-based; conditions: dose 10-500 nM; procedure, shortened: as §2
Target sequence in this assay (Q9UM73 19-1620 limits assumed): as the sequence (Q9UM73 19-1620 limits assumed) above

[22] = Oral bioavailability in Sprague-Dawley rat at 10 mg/kg measured upto 24 hrs by LC-MS/MS analysis; type: ADME, organism-based; conditions: in vivo; procedure, shortened: as §3
[23] = Toxicity in Balb/c mouse xenografted with human NCI-H3122 cells assessed as change in body weight at 10 to 50 mg/kg/day, po and measured every 3 days for 15 days; type: organism-based; conditions: in vivo, 360 h, dose 10-50 mg/kg/day, time 15 day; procedure, shortened: as §1
[24] = biological target: T1, ALK tyrosine kinase receptor; test: Inhibition of ALK phosphorylation in human NCI-H3122 cells at 10 to 500 nM incubated for 24 hrs by western blot analysis; type: cell-based; conditions: dose 10-500 nM; procedure, shortened: as §2
Target sequence in this assay (Q9UM73 19-1620 limits assumed): as the sequence (Q9UM73 19-1620 limits assumed) above

[25] = Binding affinity to L-cysteine assessed as molecular mass incubated for 8 hrs by LC-MS analysis
Procedure, shortened: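 L-cysteine incubated in water with a 5-fold molar excess of compound (or DMSO) for 8 h at 4 °C; reaction mixtures analysed by LC–MS on an ion trap mass spectrometer to detect adduct mass.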

[26] = biological target: T1, ALK tyrosine kinase receptor; test: Covalent inhibition of N-terminal GST tagged human ALK cytoplasmic domain (1058 to 1620 residues) expressed in Sf21 cells in presence of high ATP levels
Target sequence in this assay (Q9UM73 whole entry, the tested form may be a part): as the sequence (Q9UM73 whole entry, the tested form may be a part) above

[27] = biological target: T1, ALK tyrosine kinase receptor; test: Inhibition of ALK in human NCI-H3122 cells assessed as downregulation of STAT3 phosphorylation levels at 10 to 500 nM incubated for 24 hrs by western blot analysis; type: cell-based; conditions: dose 10-500 nM; procedure, shortened: as §2

IC50 [1]: 13.2 nM
Structure (SMILES): CCC(=O)NCCOCCNC(=O)CCN1CCC(c2cc(OC(C)C)c(Nc3ncc(Cl)c(Nc4ccccc4S(=O)(=O)C(C)C)n3)cc2C)CC1

inhibition [5]: Active | inhibition [6]: Active | AUC(0-inf) [7]: 859 ng·h/mL | inhibition [2]: Active | IC50 [9]: > 1000 nM | Vd [10]: 2.81 L/kg | Cmax [13]: 157 ng/mL | inhibition [14]: Active | half-life [15]: 173 min | Tmax [17]: 2.67 h | inhibition [18]: Active | IC50 [4]: 150 nM | clearance [19]: 17 mL/min/kg | IC50 [20]: 875 nM | inhibition [21]: Active | IC50 [1]: 0.5 nM | bioavailability [22]: 12.1% | inhibition [24]: Active | Activity [25]: 891 Da | IC50 [26]: 1.4 nM | inhibition [27]: Active
Structure (SMILES): C=CC(=O)NCCOCCNC(=O)CCN1CCC(c2cc(OC(C)C)c(Nc3ncc(Cl)c(Nc4ccccc4S(=O)(=O)C(C)C)n3)cc2C)CC1
TGI [8]: Dose-dependent effect | inhibition in vivo at 50 mg/kg/day [11]: 62% | inhibition in vivo at 20 mg/kg/day [3]: 49.7% | Activity [12]: Non-Toxic | inhibition in vivo at 10 mg/kg/day [16]: 39.7% | Activity [23]: Non-Toxic

inhibition [5]: Active | inhibition [14]: Active
Structure (SMILES): C=CC(=O)NCCOCCOCCNC(=O)CCN1CCC(c2cc(OC(C)C)c(Nc3ncc(Cl)c(Nc4ccccc4S(=O)(=O)C(C)C)n3)cc2C)CC1

Further lines, the compound ahead of its results:

Structure (SMILES): Cc1cc(Nc2ncc(Cl)c(Nc3ccccc3S(=O)(=O)C(C)C)n2)c(OC(C)C)cc1C1CCNCC1 [CERITINIB]
inhibition [2]: Active | inhibition in vivo at 20 mg/kg/day [3]: 34% | IC50 [4]: 1100 nM

Structure (SMILES): C=CC(=O)NCCCCCCNC(=O)CCN1CCC(c2cc(OC(C)C)c(Nc3ncc(Cl)c(Nc4ccccc4S(=O)(=O)C(C)C)n3)cc2C)CC1
inhibition [5]: Active | Activity [12]: Non-Toxic | inhibition [14]: Active | IC50 [4]: 750 nM

Structure (SMILES): C=CC(=O)NCCOCCOCCOCCNC(=O)CCN1CCC(c2cc(OC(C)C)c(Nc3ncc(Cl)c(Nc4ccccc4S(=O)(=O)C(C)C)n3)cc2C)CC1
inhibition [5]: Active | Activity [12]: Non-Toxic | inhibition [14]: Active | IC50 [4]: 610 nM

Structure (SMILES): C=CC(=O)NCCCNC(=O)CCN1CCC(c2cc(OC(C)C)c(Nc3ncc(Cl)c(Nc4ccccc4S(=O)(=O)C(C)C)n3)cc2C)CC1
inhibition [5]: Active | Activity [12]: Non-Toxic | inhibition [14]: Active | IC50 [4]: 1140 nM

Structure (SMILES): C=CC(=O)NCCCCNC(=O)CCN1CCC(c2cc(OC(C)C)c(Nc3ncc(Cl)c(Nc4ccccc4S(=O)(=O)C(C)C)n3)cc2C)CC1
inhibition [5]: Active | inhibition [14]: Active

Structure (SMILES): C=CC(=O)NCCCCCCCCNC(=O)CCN1CCC(c2cc(OC(C)C)c(Nc3ncc(Cl)c(Nc4ccccc4S(=O)(=O)C(C)C)n3)cc2C)CC1
inhibition [5]: Active | Activity [12]: Non-Toxic | inhibition [14]: Active | IC50 [4]: 720 nM
